Measured values from ChEMBL document CHEMBL1154352, “Toll-like receptor 7 selective synthetic oligoribonucleotide agonists: synthesis and structure-activity relationship studies” (J Med Chem, 2009).
Calls of active or inactive are those of the source. The calls are words filed in the database; no cut-off is given here.

How the values were obtained:
[1] = Metabolic stability in human serum assessed as full length product remaining after 10 mins by HPLC; assay type: ADME, cell-free; details: read-out: Stability
Summary of the method: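 About 0.5 A260 units compound in 1% human serum in PBS, 37 °C; aliquot taken at 10 min, analysed by anion-exchange HPLC for percent intact full-length product.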

[2] = target: T1, Toll-like receptor 7 (Homo sapiens) (UniProt Q9NYK1); assay: Activation of human TLR7 expressed in HEK293XL assessed as fold induction of NF-kappaB activity at 50 ug/ml after 18 hrs by reporter gene assay relative to control
T1 sequence (whole entry): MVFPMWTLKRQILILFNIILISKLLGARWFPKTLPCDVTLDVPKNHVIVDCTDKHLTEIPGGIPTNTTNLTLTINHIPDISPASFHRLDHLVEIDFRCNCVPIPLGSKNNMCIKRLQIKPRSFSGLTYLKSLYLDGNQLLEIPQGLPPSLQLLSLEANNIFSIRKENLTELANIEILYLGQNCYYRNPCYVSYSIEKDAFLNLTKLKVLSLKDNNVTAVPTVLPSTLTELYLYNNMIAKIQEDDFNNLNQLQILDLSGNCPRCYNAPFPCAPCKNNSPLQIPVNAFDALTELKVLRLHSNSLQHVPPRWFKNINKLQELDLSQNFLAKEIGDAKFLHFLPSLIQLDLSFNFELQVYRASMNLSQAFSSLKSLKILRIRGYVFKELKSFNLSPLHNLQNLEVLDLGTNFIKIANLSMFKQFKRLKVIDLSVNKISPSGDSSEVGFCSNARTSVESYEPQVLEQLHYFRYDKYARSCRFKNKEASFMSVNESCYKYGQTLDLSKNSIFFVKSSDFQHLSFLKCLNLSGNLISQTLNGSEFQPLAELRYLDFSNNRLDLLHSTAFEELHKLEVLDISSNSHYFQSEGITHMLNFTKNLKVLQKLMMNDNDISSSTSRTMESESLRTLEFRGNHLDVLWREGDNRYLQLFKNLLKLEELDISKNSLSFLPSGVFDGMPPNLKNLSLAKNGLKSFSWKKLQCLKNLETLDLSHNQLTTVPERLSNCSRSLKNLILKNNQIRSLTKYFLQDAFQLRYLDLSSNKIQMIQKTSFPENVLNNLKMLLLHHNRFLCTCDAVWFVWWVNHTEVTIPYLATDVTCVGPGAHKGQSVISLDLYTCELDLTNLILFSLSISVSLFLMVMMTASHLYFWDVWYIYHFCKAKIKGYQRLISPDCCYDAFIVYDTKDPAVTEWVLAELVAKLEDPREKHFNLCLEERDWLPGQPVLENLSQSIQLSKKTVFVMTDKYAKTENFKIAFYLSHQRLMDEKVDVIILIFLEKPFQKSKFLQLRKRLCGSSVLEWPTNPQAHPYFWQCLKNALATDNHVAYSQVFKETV
Summary of the method: (§1)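 HEK293 cells stably expressing human TLR7 or TLR8, transiently transfected with SEAP reporter plasmid; medium replaced, SIMRA compounds added, 18 h incubation. Supernatant SEAP measured by QuantiBlue; expressed as fold increase in NF-κB activity over PBS control. Tabulated data at 50 μg/mL, representative of three independent experiments.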

[3] = target: T2, Toll-like receptor 8 (Homo sapiens) (UniProt Q9NR97); assay: Activation of human TLR8 expressed in HEK293XL assessed as fold induction of NF-kappaB activity at 50 ug/ml after 18 hrs by reporter gene assay relative to control; summary of the method: as §1
T2 sequence (whole entry): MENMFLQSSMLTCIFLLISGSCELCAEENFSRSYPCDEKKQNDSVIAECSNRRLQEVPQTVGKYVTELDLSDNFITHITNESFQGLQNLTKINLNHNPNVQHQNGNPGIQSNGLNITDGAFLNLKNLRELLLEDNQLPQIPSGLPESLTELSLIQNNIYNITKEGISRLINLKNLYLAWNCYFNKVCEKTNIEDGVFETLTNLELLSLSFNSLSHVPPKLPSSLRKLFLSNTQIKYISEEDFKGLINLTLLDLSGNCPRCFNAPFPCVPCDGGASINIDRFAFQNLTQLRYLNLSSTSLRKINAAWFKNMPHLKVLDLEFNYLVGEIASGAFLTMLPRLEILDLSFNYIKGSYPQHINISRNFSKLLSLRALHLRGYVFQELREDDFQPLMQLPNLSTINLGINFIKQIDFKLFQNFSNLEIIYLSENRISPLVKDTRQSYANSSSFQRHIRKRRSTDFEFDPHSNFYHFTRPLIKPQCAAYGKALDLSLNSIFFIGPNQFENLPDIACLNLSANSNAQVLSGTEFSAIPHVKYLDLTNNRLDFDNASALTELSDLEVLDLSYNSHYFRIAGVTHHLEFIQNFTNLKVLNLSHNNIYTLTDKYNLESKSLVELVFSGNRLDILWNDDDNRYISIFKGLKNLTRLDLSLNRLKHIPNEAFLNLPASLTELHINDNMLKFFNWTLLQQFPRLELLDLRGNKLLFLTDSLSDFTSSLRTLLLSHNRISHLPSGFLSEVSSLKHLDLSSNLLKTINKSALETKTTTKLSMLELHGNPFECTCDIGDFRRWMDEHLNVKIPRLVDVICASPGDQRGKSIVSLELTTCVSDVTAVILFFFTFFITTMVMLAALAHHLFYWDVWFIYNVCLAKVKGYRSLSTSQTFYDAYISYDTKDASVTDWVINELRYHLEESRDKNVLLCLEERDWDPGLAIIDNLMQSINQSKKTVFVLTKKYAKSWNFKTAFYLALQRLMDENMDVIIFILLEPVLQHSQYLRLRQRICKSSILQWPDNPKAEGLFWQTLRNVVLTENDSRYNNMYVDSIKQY

Homo sapiens = species on record: Homo sapiens; assay: Ratio of human TLR7 activity to human TLR8 activity
Summary of the method: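 TLR7/TLR8 ratio computed from fold NF-κB (SEAP reporter) activation in HEK293 cells stably expressing human TLR7 versus TLR8, compounds at 50 μg/mL, 18 h exposure; representative of three independent experiments.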

Splenocyte [4] = assay: Immunomodulatory activity in C57BL/6 mouse splenocytes bearing TLR7 receptor assessed as IL6 release at 100 ug/ml after 24 hrs by ELISA; assay type: functional, cell-based
Summary of the method: (§2)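 C57BL/6 splenocytes in RPMI 1640 with 10% FBS, penicillin/streptomycin, 2 mM L-glutamine, plated at 5 × 10^6 cells/mL; compounds in PBS added, 37 °C for 24 h. Supernatant IL-12 and IL-6 by ELISA; representative of three independent experiments.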

Splenocyte [5] = assay: Immunomodulatory activity in C57BL/6 mouse splenocytes bearing TLR7 receptor assessed as IL12 release at 100 ug/ml after 24 hrs by ELISA; assay type: functional, cell-based; summary of the method: as §2
PBMC = assay: Immunomodulatory activity in human PBMC assessed as induction of TNFalpha at 100 ug/ml after 24 hrs; assay type: functional, cell-based
Summary of the method: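 Human PBMCs plated at 5 × 10^6 cells/mL; compounds dissolved in PBS added at various concentrations, 37 °C for 24 h. Supernatant cytokines/chemokines quantified with human Luminex multiplex kit.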

Row | remaining at 10 min [1] | fold change (FC) [2] | fold change (FC) [3] | Ratio (Homo sapiens) | Activity (Splenocyte [4]) | Activity (Splenocyte [5]) | SMILES | Activity (PBMC)
1 | 90% | 17.5 | 0.8 | 21.9 | Active | Active | Nc1ccn([C@@H]2O[C@H](COP(=O)(S)O[C@H]3[C@@H](O)[C@H](n4cnc5c(N)ncnc54)O[C@@H]3COP(=O)(S)O[C@H]3[C@@H](O)[C@H](n4ccc5c(=O)[nH]c(N)nc54)O[C@@H]3COP(=O)(S)O[C@H]3[C@@H](O)[C@H](n4ccc(=O)[nH]c4=O)O[C@@H]3COP(=O)(S)O[C@H]3[C@@H](O)[C@H](n4ccc5c(=O)[nH]c(N)nc54)O[C@@H]3COP(=O)(S)O[C@H]3[C@@H](O)[C@H](n4cnc5c(N)ncnc54)O[C@@H]3COP(=O)(S)O[C@H]3[C@@H](O)[C@H](n4cnc5c(N)ncnc54)O[C@@H]3CO)[C@@H](OP(=O)(S)OC[C@H]3O[C@@H](n4ccc5c(=O)[nH]c(N)nc54)[C@H](O)[C@@H]3OP(=O)(S)OC[C@H]3O[C@@H](n4cnc5c(N)ncnc54)[C@H](O)[C@@H]3OP(=O)(S)OC[C@H]3O[C@@H](n4ccc(=O)[nH]c4=O)[C@H](O)[C@@H]3OP(=O)(S)OC[C@H]3O[C@@H](n4ccc(=O)[nH]c4=O)[C@H](O)[C@@H]3OP(=O)(S)OCC(O)COP(=O)(S)O[C@H]3[C@@H](O)[C@H](n4ccc(=O)[nH]c4=O)O[C@@H]3COP(=O)(S)O[C@H]3[C@@H](O)[C@H](n4ccc(=O)[nH]c4=O)O[C@@H]3COP(=O)(S)O[C@H]3[C@@H](O)[C@H](n4cnc5c(N)ncnc54)O[C@@H]3COP(=O)(S)O[C@H]3[C@@H](O)[C@H](n4ccc5c(=O)[nH]c(N)nc54)O[C@@H]3COP(=O)(S)O[C@H]3[C@@H](O)[C@H](n4ccc(N)nc4=O)O[C@@H]3COP(=O)(S)O[C@H]3[C@@H](O)[C@H](n4cnc5c(N)ncnc54)O[C@@H]3COP(=O)(S)O[C@H]3[C@@H](O)[C@H](n4ccc5c(=O)[nH]c(N)nc54)O[C@@H]3COP(=O)(S)O[C@H]3[C@@H](O)[C@H](n4ccc(=O)[nH]c4=O)O[C@@H]3COP(=O)(S)O[C@H]3[C@@H](O)[C@H](n4ccc5c(=O)[nH]c(N)nc54)O[C@@H]3COP(=O)(S)O[C@H]3[C@@H](O)[C@H](n4cnc5c(N)ncnc54)O[C@@H]3COP(=O)(S)O[C@H]3[C@@H](O)[C@H](n4cnc5c(N)ncnc54)O[C@@H]3CO)[C@H]2O)c(=O)n1 (some centres undefined) | 15.7 pg/mL
2 | 85% | 28.9 | 1.5 | 19.3 | Active | Active | Nc1ccn([C@@H]2O[C@H](CO)[C@@H](OP(=O)(S)OC[C@H]3O[C@@H](n4ccc(=O)[nH]c4=O)[C@H](O)[C@@H]3OP(=O)(S)OC[C@H]3O[C@@H](n4ccc(=O)[nH]c4=O)[C@H](O)[C@@H]3OP(=O)(S)OC[C@H]3O[C@@H](n4ccc5c(=O)[nH]c(N)nc54)[C@H](O)[C@@H]3OP(=O)(S)OC[C@H]3O[C@@H](n4ccc(=O)[nH]c4=O)[C@H](O)[C@@H]3OP(=O)(S)OC[C@H]3O[C@@H](n4ccc5c(=O)[nH]c(N)nc54)[C@H](O)[C@@H]3OP(=O)(S)OC[C@H]3O[C@@H](n4cnc5c(N)ncnc54)[C@H](O)[C@@H]3OP(=O)(S)OC[C@H]3O[C@@H](n4ccc5c(=O)[nH]c(N)nc54)[C@H](O)[C@@H]3OP(=O)(S)OC[C@H]3O[C@@H](n4ccc(N)nc4=O)[C@H](O)[C@@H]3OP(=O)(S)OC[C@H]3O[C@@H](n4ccc(=O)[nH]c4=O)[C@H](O)[C@@H]3OP(=O)(S)OC[C@H]3O[C@@H](n4ccc(=O)[nH]c4=O)[C@H](O)[C@@H]3OP(=O)(S)OCC(O)COP(=O)(S)O[C@H]3[C@@H](O)[C@H](n4ccc(=O)[nH]c4=O)O[C@@H]3COP(=O)(S)O[C@H]3[C@@H](O)[C@H](n4ccc(=O)[nH]c4=O)O[C@@H]3COP(=O)(S)O[C@H]3[C@@H](O)[C@H](n4ccc(N)nc4=O)O[C@@H]3COP(=O)(S)O[C@H]3[C@@H](O)[C@H](n4ccc5c(=O)[nH]c(N)nc54)O[C@@H]3COP(=O)(S)O[C@H]3[C@@H](O)[C@H](n4cnc5c(N)ncnc54)O[C@@H]3COP(=O)(S)O[C@H]3[C@@H](O)[C@H](n4ccc5c(=O)[nH]c(N)nc54)O[C@@H]3COP(=O)(S)O[C@H]3[C@@H](O)[C@H](n4ccc(=O)[nH]c4=O)O[C@@H]3COP(=O)(S)O[C@H]3[C@@H](O)[C@H](n4ccc5c(=O)[nH]c(N)nc54)O[C@@H]3COP(=O)(S)O[C@H]3[C@@H](O)[C@H](n4ccc(=O)[nH]c4=O)O[C@@H]3COP(=O)(S)O[C@H]3[C@@H](O)[C@H](n4ccc(=O)[nH]c4=O)O[C@@H]3COP(=O)(S)O[C@H]3[C@@H](O)[C@H](n4ccc(N)nc4=O)O[C@@H]3CO)[C@H]2O)c(=O)n1 (some centres undefined) | 403 pg/mL
